According to ChEMBL document CHEMBL1641520, “Design, synthesis, and biological evaluation of novel water-soluble N-mustards as potential anticancer agents” (Bioorg Med Chem, 2011):
The source made the active and inactive calls. The rule behind the calls is not given here.

What was measured:
CCRF-CEM [1] = assay: Cytotoxicity against human CCRF-CEM cells after 72 hrs by XTT assay; format: functional, cell-based
Outline: (§1)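 CCRF-CEM leukemia cells and their taxol- or vinblastine-resistant sublines given compound for 72 h. XTT read-out: after phenazine methosulfate–XTT, 6 h at 37 °C, absorbance at 450 and 630 nm. IC50 from median-effect analysis of dose-effect data at six or seven concentrations.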

CCRF-CEM [2] = assay: Cytotoxicity against taxol-resistant human CCRF-CEM cells after 72 hrs by XTT assay; format: functional, cell-based; outline: as §1
CCRF-CEM [3] = assay: Cytotoxicity against vinblastine-resistant human CCRF-CEM cells after 72 hrs by XTT assay; format: functional, cell-based; outline: as §1
CCRF-CEM [4] = assay: Selectivity ratio of IC50 for taxol-resistant human CCRF-CEM cells to IC50 for human CCRF-CEM cells; format: functional
CCRF-CEM [5] = assay: Selectivity ratio of IC50 for vinblastine-resistant human CCRF-CEM cells to IC50 for human CCRF-CEM cells; format: functional
HCT-116 = assay: Cytotoxicity against human HCT116 cells after 72 hrs by SRB assay; format: functional, cell-based; conditions: HCT-116, 72 h
Outline: (§2)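 MX-1 breast and HCT-116 colon carcinoma cells exposed to compound for 72 h; growth measured by sulforhodamine B assay. IC50 from median-effect analysis of dose-effect data at six or seven concentrations.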

MX1 = assay: Cytotoxicity against human MX1 cells after 72 hrs by SRB assay; format: functional, cell-based; conditions: MX1, 72 h; outline: as §2
U-87MG ATCC = conditions: Homo sapiens, 80 mg/kg
[6] = Cytotoxicity against human H1299 cells after 72 hrs by alamar blue assay; format: functional, cell-based; conditions: NCI-H1299, 72 h
Outline: (§3)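 H1299, PC3, CL1-0, CL1-5 and MCF-7 cells exposed to compound for 72 h. Alamar blue added, then 6 h at 37 °C; absorbance at 570 and 600 nm. IC50 from median-effect analysis of dose-effect data at six or seven concentrations.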

[7] = Cytotoxicity against human CL1-5 cells after 72 hrs by alamar blue assay; format: functional, cell-based; conditions: CL1-5, 72 h; outline: as §3
PC-3 = assay: Cytotoxicity against human PC3 cells after 72 hrs by alamar blue assay; format: functional, cell-based; conditions: PC-3, 72 h; outline: as §3
MCF7 = assay: Cytotoxicity against human MCF7 cells after 72 hrs by alamar blue assay; format: functional, cell-based; conditions: MCF7, 72 h; outline: as §3
[8] = Cytotoxicity against human CL1-0 cells after 72 hrs by alamar blue assay; format: functional, cell-based; conditions: CL1-0, 72 h; outline: as §3
Nucleic Acid = assay: Binding affinity to Escherichia coli plasmid EGFP-N1 DNA at 1 to 10 uM after 22 hrs by alkaline agarose gel shift assay; format: nucleic-acid assay
Outline: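 Purified pEGFP-N1 plasmid DNA (1500 ng) incubated with compound (1–20 µM) in 3 mM NaCl/1 mM sodium phosphate pH 7.4/1 mM EDTA for 2 h at 37 °C. Linearized with BamHI, ethanol-precipitated, denatured in 0.5 N NaOH-10 mM EDTA. Run on 0.8% alkaline agarose gel at 4 °C, 18 V for 22 h. Ethidium bromide stain; cross-linked double-stranded DNA scored against single-stranded DNA.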

Row | Structure (SMILES) | IC50 (CCRF-CEM [1]) [nM] | IC50 (CCRF-CEM [2]) [nM] | IC50 (CCRF-CEM [3]) [nM] | Ratio IC50 (CCRF-CEM [4]) | Ratio IC50 (CCRF-CEM [5]) | IC50 (HCT-116) [nM] | IC50 (MX1) [nM] | inhibition (U-87MG ATCC) | IC50 [6] [nM] | IC50 [7] [nM] | IC50 (PC-3) [nM] | IC50 (MCF7) [nM] | IC50 [8] [nM] | Activity (Nucleic Acid)
1 | CN(C)CCNC(=O)c1ccc(NC(=O)Nc2ccc(N(CCCl)CCCl)cc2)cc1.Cl | 230 | 4800 | 6740 | 21.1 | 29.6 | 390 | 1090 |  |  |  |  |  |  | 
2 | Cl.O=C(Nc1ccc(N(CCCl)CCCl)cc1)Nc1cccc(C(=O)NCCN2CCCC2)c1 | 340 | 25200 | 36600 | 73.7 | 106.9 | 470 | 2170 |  |  |  |  |  |  | 
3 | O=P1(N(CCCl)CCCl)NCCCO1 (configuration not stated) |  |  |  |  |  |  |  | Active |  |  |  |  |  | 
4 | CN(C)CCCOc1cccc(NC(=O)Nc2ccc(N(CCCl)CCCl)cc2)c1 | 320 | 2050 | 2370 | 6.4 | 7.4 |  |  |  |  |  |  |  |  | 
5 | Cl.O=C(Nc1ccc(C(=O)N2CCC(N3CCCCC3)CC2)cc1)Nc1ccc(N(CCCl)CCCl)cc1 | 220 | 20500 | 32200 | 91.4 | 143.7 | 640 | 3640 |  | 9630 | 8510 | 1910 | 1540 | 15800 | 
6 | CN(C)CCCOc1ccc(NC(=O)Nc2ccc(N(CCCl)CCCl)cc2)cc1.Cl | 120 | 1360 | 1260 | 11.8 | 10.9 | 290 | 260 |  | 9790 | 5110 | 940 | 1320 | 7090 | Active
7 | CN(C)CCOc1cccc(NC(=O)Nc2ccc(N(CCCl)CCCl)cc2)c1 | 1320 | 810 | 1480 | 0.6 | 1.1 |  |  |  |  |  |  |  |  | 
8 | CC(=O)O[C@H]1C(=O)[C@@]2(C)[C@H]([C@H](OC(=O)c3ccccc3)[C@]3(O)C[C@H](OC(=O)[C@H](O)[C@@H](NC(=O)c4ccccc4)c4ccccc4)C(C)=C1C3(C)C)[C@]1(OC(C)=O)CO[C@@H]1C[C@@H]2O [PACLITAXEL] | 3 |  |  | 330 | 980 |  |  |  |  |  |  |  |  | 
9 | Cl.O=C(Nc1ccc(OCCN2CCOCC2)cc1)Nc1ccc(N(CCCl)CCCl)cc1 | 350 | 840 | 640 | 2.4 | 1.8 |  |  |  |  |  |  |  |  | 
10 | O=C(Nc1ccc(N(CCCl)CCCl)cc1)Nc1cccc(OCCN2CCCC2)c1 | 350 | 1200 | 4200 | 3.5 | 12.1 |  |  |  |  |  |  |  |  | 
11 | O=C(Nc1ccc(N(CCCl)CCCl)cc1)Nc1cccc(OCCN2CCOCC2)c1 | 410 | 730 | 1130 | 1.8 | 2.8 |  |  |  |  |  |  |  |  | 
12 | CC[C@]1(O)C[C@@H]2CN(CCc3c([nH]c4ccccc34)[C@@](C(=O)OC)(c3cc4c(cc3OC)N(C)[C@H]3[C@@](O)(C(=O)OC)[C@H](OC(C)=O)[C@]5(CC)C=CCN6CC[C@]43[C@@H]65)C2)C1 [VINBLASTINE] | 0.7 | 80 |  | 106.2 | 679.5 |  |  |  |  |  |  |  |  | 
